Assay results published in ChEMBL document CHEMBL4406880, “Design, synthesis, and bioactivity of dihydropyrimidine derivatives as kinesin spindle protein inhibitors” (Bioorg Med Chem, 2019).

How the values were obtained:
Assay type in all cases: functional
BT-549 = assay: Growth inhibition of human BT549 cells assessed as growth percentage at 10 uM incubated for 48 hrs by sulforhodamine B assay relative to control; conditions: BT-549, 48 h, read-out: Activity
Summary of the method: (§1)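 NCI-60 one-dose screen: cells in RPMI 1640 with 5% FBS and 2 mM L-glutamine, plated at 5,000–40,000 cells/well and preincubated 24 h at 37 °C, 5% CO2. Compound is added from a DMSO stock to a final 10 µM and incubated 48 h. Cells are TCA-fixed and stained with sulforhodamine B, read at 515 nm. Output is % growth versus untreated control, with a time-zero plate.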

UACC-257 = assay: Growth inhibition of human UACC257 cells assessed as growth percentage at 10 uM incubated for 48 hrs by sulforhodamine B assay relative to control; conditions: UACC-257, 48 h, read-out: Activity
Summary of the method: (§2)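 NCI-60 single-dose screen. Cells were grown in RPMI 1640 with 5% FBS and 2 mM L-glutamine and plated at 5,000–40,000 cells/well. After an overnight preincubation at 37 °C in 5% CO2, compound was added at a final 10 µM from a DMSO stock, with DMSO/PBS controls. After 48 h, cells were TCA-fixed and stained with 0.4% SRB, and absorbance was read at 515 nm. Growth is given as a percentage of untreated control.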

HOP-62 = assay: Growth inhibition of human HOP62 cells assessed as growth percentage at 10 uM incubated for 48 hrs by sulforhodamine B assay relative to control; conditions: HOP-62, 48 h, read-out: Activity
Summary of the method: (§3)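 NCI-60 one-dose screen. Cells in RPMI 1640 with 5% FBS and 2 mM L-glutamine, seeded at 5,000–40,000 cells/well according to doubling time, and preincubated overnight at 37 °C, 5% CO2. A time-zero plate was TCA-fixed at drug addition. Compound from DMSO stock, final 10 µM, 48 h; DMSO vehicle controls. Fixation with TCA, 10% final (16% for suspension cells). SRB stain, Tris solubilization, A515. Result given as % growth versus untreated cells.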

786-0 = assay: Growth inhibition of human 786-0 cells assessed as growth percentage at 10 uM incubated for 48 hrs by sulforhodamine B assay relative to control; conditions: 786-0, 48 h, read-out: Activity; summary of the method: as §1
HCT-116 = assay: Growth inhibition of human HCT116 cells assessed as growth percentage at 10 uM incubated for 48 hrs by sulforhodamine B assay relative to control; conditions: HCT-116, 48 h, read-out: Activity; summary of the method: as §1
RPMI-8226 = assay: Growth inhibition of human RPMI8226 cells assessed as growth percentage at 10 uM incubated for 48 hrs by sulforhodamine B assay relative to control; conditions: RPMI-8226, 48 h, read-out: Activity; summary of the method: as §2
NCI-H322M = assay: Growth inhibition of human NCI-H322M cells assessed as growth percentage at 10 uM incubated for 48 hrs by sulforhodamine B assay relative to control; conditions: read-out: Activity; summary of the method: as §3
RXF 393 = assay: Growth inhibition of human RXF393 cells assessed as growth percentage at 10 uM incubated for 48 hrs by sulforhodamine B assay relative to control; conditions: RXF 393, 48 h, read-out: Activity; summary of the method: as §2
SN12C = assay: Growth inhibition of human SN12C cells assessed as growth percentage at 10 uM incubated for 48 hrs by sulforhodamine B assay relative to control; conditions: read-out: Activity; summary of the method: as §2
HCC 2998 = assay: Growth inhibition of human HCC2998 cells assessed as growth percentage at 10 uM incubated for 48 hrs by sulforhodamine B assay relative to control; conditions: HCC 2998, 48 h, read-out: Activity; summary of the method: as §1
SW-620 = assay: Growth inhibition of human SW620 cells assessed as growth percentage at 10 uM incubated for 48 hrs by sulforhodamine B assay relative to control; conditions: SW-620, 48 h, read-out: Activity; summary of the method: as §2
A549 = assay: Growth inhibition of human A549/ATCC cells assessed as growth percentage at 10 uM incubated for 48 hrs by sulforhodamine B assay relative to control; conditions: A549, 48 h, read-out: Activity; summary of the method: as §1
HOP-92 = assay: Growth inhibition of human HOP92 cells assessed as growth percentage at 10 uM incubated for 48 hrs by sulforhodamine B assay relative to control; conditions: HOP-92, 48 h, read-out: Activity; summary of the method: as §3
MDA-MB-468 = assay: Growth inhibition of human MDA-MB-468 cells assessed as growth percentage at 10 uM incubated for 48 hrs by sulforhodamine B assay relative to control; conditions: MDA-MB-468, 48 h, read-out: Activity; summary of the method: as §3
SK-MEL-5 = assay: Growth inhibition of human SK-MEL-5 cells assessed as growth percentage at 10 uM incubated for 48 hrs by sulforhodamine B assay relative to control; conditions: SK-MEL-5, 48 h, read-out: Activity; summary of the method: as §2
ACHN = assay: Growth inhibition of human ACHN cells assessed as growth percentage at 10 uM incubated for 48 hrs by sulforhodamine B assay relative to control; conditions: read-out: Activity; summary of the method: as §1
NCI-H23 = assay: Growth inhibition of human NCI-H23 cells assessed as growth percentage at 10 uM incubated for 48 hrs by sulforhodamine B assay relative to control; conditions: NCI-H23, 48 h, read-out: Activity; summary of the method: as §3
SK-OV-3 = assay: Growth inhibition of human SKOV3 cells assessed as growth percentage at 10 uM incubated for 48 hrs by sulforhodamine B assay relative to control; conditions: SK-OV-3, 48 h, read-out: Activity; summary of the method: as §2
HT-29 = assay: Growth inhibition of human HT-29 cells assessed as growth percentage at 10 uM incubated for 48 hrs by sulforhodamine B assay relative to control; conditions: HT-29, 48 h, read-out: Activity; summary of the method: as §3
SK-MEL-28 = assay: Growth inhibition of human SK-MEL-28 cells assessed as growth percentage at 10 uM incubated for 48 hrs by sulforhodamine B assay relative to control; conditions: SK-MEL-28, 48 h, read-out: Activity; summary of the method: as §2
SF-268 = assay: Growth inhibition of human SF268 cells assessed as growth percentage at 10 uM incubated for 48 hrs by sulforhodamine B assay relative to control; conditions: SF-268, 48 h, read-out: Activity; summary of the method: as §2
OVCAR-3 = assay: Growth inhibition of human OVCAR3 cells assessed as growth percentage at 10 uM incubated for 48 hrs by sulforhodamine B assay relative to control; conditions: OVCAR-3, 48 h, read-out: Activity; summary of the method: as §3
NCI/ADR-RES = assay: Growth inhibition of human NCI/ADR-RES cells assessed as growth percentage at 10 uM incubated for 48 hrs by sulforhodamine B assay relative to control; conditions: read-out: Activity; summary of the method: as §3
OVCAR-4 = assay: Growth inhibition of human OVCAR4 cells assessed as growth percentage at 10 uM incubated for 48 hrs by sulforhodamine B assay relative to control; conditions: OVCAR-4, 48 h, read-out: Activity; summary of the method: as §3
Malme-3M = assay: Growth inhibition of human MALME-3M cells assessed as growth percentage at 10 uM incubated for 48 hrs by sulforhodamine B assay relative to control; conditions: read-out: Activity; summary of the method: as §3
SF-295 = assay: Growth inhibition of human SF295 cells assessed as growth percentage at 10 uM incubated for 48 hrs by sulforhodamine B assay relative to control; conditions: SF-295, 48 h, read-out: Activity; summary of the method: as §2

Row | SMILES | growth at 10 µM (BT-549) [%] | growth at 10 µM (UACC-257) [%] | growth at 10 µM (HOP-62) [%] | growth at 10 µM (786-0) [%] | growth at 10 µM (HCT-116) [%] | growth at 10 µM (RPMI-8226) [%] | growth at 10 µM (NCI-H322M) [%] | growth at 10 µM (RXF 393) [%] | growth at 10 µM (SN12C) [%] | growth at 10 µM (HCC 2998) [%] | growth at 10 µM (SW-620) [%] | growth at 10 µM (A549) [%] | growth at 10 µM (HOP-92) [%] | growth at 10 µM (SK-MEL-5) [%] | growth at 10 µM (ACHN) [%] | growth at 10 µM (NCI-H23) [%] | growth at 10 µM (SK-OV-3) [%] | growth at 10 µM (HT-29) [%] | growth at 10 µM (SK-MEL-28) [%] | growth at 10 µM (SF-268) [%] | other results
1 | CC1=C(C(=O)OC(C)C)C(c2ccc3c(c2)OCO3)NC(=S)N1 (racemic) | 96 | 100 | 119 | 104 | 95.6 | 87.7 | 108 | 106 | 105 | 115 | 107 | 104 | 96.6 | 98.5 | 99.3 | 99.2 | 105 | 103 | 106 | 103 | growth at 10 µM (MDA-MB-468): 115%; growth at 10 µM (OVCAR-3): 121%; growth at 10 µM (NCI/ADR-RES): 101%; growth at 10 µM (OVCAR-4): 98.4%; growth at 10 µM (Malme-3M): 95.9%; growth at 10 µM (SF-295): 95.8%
2 | CC1=C(C(=O)c2ccccc2)C(c2ccc3c(c2)OCO3)NC(=S)N1 (racemic) | 50.6 | 57.2 | 51.8 | 58.9 | 20.1 | 44 | 67.7 | 59.5 | 51.4 | 62.2 | 24.2 | 40.3 | 92.3 | 28.2 | 45.5 | 48 | 51.6 | 18.5 | 70.9 | 75.8 | growth at 10 µM (MDA-MB-468): 54.3%; growth at 10 µM (OVCAR-3): 12.9%; growth at 10 µM (NCI/ADR-RES): 43.3%; growth at 10 µM (OVCAR-4): 82.3%; growth at 10 µM (Malme-3M): 54.5%; growth at 10 µM (SF-295): 51.2%
3 | COCCOC(=O)C1=C(C)NC(=S)NC1c1ccc2c(c1)OCO2 (racemic) | 109 | 90.2 | 98 | 107 | 103 | 105 | 101 | 101 | 104 | 110 | 106 | 101 | 108 | 97.6 | 106 | 96.2 | 103 | 96.7 | 114 | 97.4 | growth at 10 µM (OVCAR-3): 111%; growth at 10 µM (NCI/ADR-RES): 103%; growth at 10 µM (OVCAR-4): 103%; growth at 10 µM (Malme-3M): 108%; growth at 10 µM (SF-295): 105%
4 | O=C1NC2=C(C(=O)c3ccccc32)C(c2ccc3c(c2)OCO3)N1 (racemic) | 102 | 100 | 96.1 | 106 | 108 | 107 | 111 | 98.8 | 100 | 107 | 104 | 106 | 99 | 101 | 104 | 104 | 104 | 107 | 114 | 97.4 | growth at 10 µM (MDA-MB-468): 114%; growth at 10 µM (OVCAR-3): 115%; growth at 10 µM (NCI/ADR-RES): 109%; growth at 10 µM (OVCAR-4): 116%; growth at 10 µM (Malme-3M): 106%; growth at 10 µM (SF-295): 103%
5 | CC1=C(C(=O)c2ccccc2)C(c2ccc3c(c2)OCO3)NC(=O)N1 (racemic) | 95.6 | 98 | 99.2 | 99.5 | 98.9 | 100 | 99.5 | 109 | 97 | 111 | 98.5 | 101 | 92.4 | 98.8 | 108 | 107 | 109 | 105 | 117 | 100 | growth at 10 µM (MDA-MB-468): 109%; growth at 10 µM (OVCAR-3): 106%; growth at 10 µM (NCI/ADR-RES): 103%; growth at 10 µM (OVCAR-4): 99.9%; growth at 10 µM (Malme-3M): 91.7%; growth at 10 µM (SF-295): 101%
6 | CC1=C(C(=O)OCc2ccccc2)C(c2ccc3c(c2)OCO3)NC(=S)N1 (racemic) | 103 | 96.7 | 106 | 105 | 93.1 | 76.5 | 95.1 | 94.4 | 96.8 | 120 | 94.2 | 93.7 | 99 | 88.9 | 98.9 | 94.5 | 109 | 105 | 106 | 97.3 | growth at 10 µM (OVCAR-3): 98.4%; growth at 10 µM (NCI/ADR-RES): 105%; growth at 10 µM (OVCAR-4): 84.5%; growth at 10 µM (Malme-3M): 115%; growth at 10 µM (SF-295): 102%
7 | CC1=C(C(=O)OCc2ccccc2)C(c2ccc3c(c2)OCO3)n2c(nc3ccccc32)N1 (racemic) | 44 to 50.5 | 34 to 60.4 | 36 to 44.2 | 31 to 43.1 | 18.8 to 25 | 39.9 | 47 to 55 | 30 to 53.2 | 47.6 to 51 | 50 to 56.4 | 17.6 to 19 | 34 to 47.1 | 32 to 78.5 | 25.5 to 28 | 36 to 38.4 | 49.3 to 56 | 27 to 41.7 | 7 to 14.4 | 52 to 61.8 | 26 to 59.6 | growth at 10 µM (NCI/ADR-RES): 20 to 23.2%; growth at 10 µM (OVCAR-4): 54 to 73.8%; growth at 10 µM (Malme-3M): 26 to 39.7%; growth at 10 µM (SF-295): 8 to 20.4%
